For 3 proteins, Km results are on record in ChEMBL document CHEMBL1134666, “Design, synthesis, and biological evaluation of novel nucleoside and nucleotide analogues as agents against DNA viruses and/or retroviruses” (J Med Chem, 2001).

Substrate in series [1]: Nc1ncnc2c1ncn2[C@@H]1O[C@H](COP(=O)(O)O)[C@@H](OP(=O)(O)COCCn2cnc3ncnc(N)c32)[C@H]1O
Kind of series: (§1) Michaelis rate constant is determined by the Lineweaver and Burk method against PRPP synthetase. In a few lines:
(§2)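 PRPP synthetase reaction in 10.0 mM potassium phosphate buffer (pH 8.0) with 5.0 mM MgCl₂, 2.5 mM PRPP, 0.04 unit enzyme and AMP or test nucleotide. Reactions ran linearly and were stopped with MeOH after 4 h. Diphosphate or ATP formation was analysed by anion-exchange HPLC. Inhibition was measured at different AMP concentrations plus inhibitor, with 0.002 unit enzyme, 37 °C, 15 min, ATP formation followed by HPLC.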

Substrate in series [2]: Nc1ncnc2ncn(CCOCP(=O)(O)O)c12
The description is as §1. The method in brief: as §2

Substrate in series [3]: Nc1nc(O)c2c(ncn2COCCO)n1
Particulars: Chlorocebus sabaeus; Vero.

Substrate in series [4]: Nc1nc2c(ncn2COCCO)c(=O)[nH]1
Particulars: Chlorocebus sabaeus; Vero.

Substrate in series [5]: Nc1nc(O)c2c(ncn2COCCO)n1
Particulars: herpes simplex virus.

Substrate in series [6]: Nc1ncnc2c1ncn2COCCO
Particulars: herpes simplex virus.

Substrate in series [7]: Nc1ncnc2c1ncn2[C@@H]1O[C@H](CO)[C@@H](O)[C@@H]1O
Particulars: herpes simplex virus.

Substrate in series [8]: Nc1ncnc2ncn(COCCO)c12
Particulars: herpes simplex virus.

Substrate in series [9]: Nc1ncnc2c1ncn2[C@@H]1O[C@H](COP(=O)(O)O)[C@@H](OP(=O)(O)COCCn2cnc3ncnc(N)c32)[C@H]1O
Kind of series: (§3) Michaelis rate constant is determined by the Lineweaver and Burk method against adenosine deaminase. The method in brief:
(§4)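 Reaction velocity measured as µmol/min per mg enzyme across substrate concentrations.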

Substrate in series [10]: COC1=C(OC)/C(=C/COP(=O)(O)COCCn2cnc3c(N)ncnc32)OC1=O
The series is described as §3. In a few lines: as §4

Substrate in series [11]: COC1=C(OC)/C(=C/COP(=O)(O)OC[C@H]2O[C@@H](n3cnc4c(N)ncnc43)[C@H](O)[C@@H]2OP(=O)(O)COCCn2cnc3ncnc(N)c32)OC1=O
The series is described as §3. The method in brief: as §4

Substrate in series [12]: Nc1ncnc2ncn(CCOCP(=O)(O)O)c12
The description is as §3. The method in brief:
as §4

Substrate in series [13]: Nc1ncnc2ncn(COCCO)c12
The description is as §3. The method in brief: as §4

B1: Phosphoribosyl pyrophosphate synthase-associated protein 2 (Homo sapiens), O60256 (protein)
chain: MFCVTPPELETKMNITKGGLVLFSANSNSSCMELSKKIAERLGVEMGKVQVYQEPNRETRVQIQESVRGKDVFIIQTVSKDVNTTIMELLIMVYACKTSCAKSIIGVIPYFPYSKQCKMRKRGSIVSKLLASMMCKAGLTHLITMDLHQKEIQGFFNIPVDNLRASPFLLQYIQEEIPDYRNAVIVAKSPASAKRAQSFAERLRLGIAVIHGEAQDAESDLVDGRHSPPMVRSVAAIHPSLEIPMLIPKEKPPITVVGDVGGRIAIIVDDIIDDVDSFLAAAETLKERGAYKIFVMATHGLLSSDAPRRIEESAIDEVVVTNTIPHEVQKLQCPKIKTVDISMILSEAIRRIHNGESMSYLFRNIGLDD
On to B1, for which the Km in [1] came to 570 µM; in series [2], 4800 µM.

B2: Thymidine kinase, cytosolic (Homo sapiens), P04183 (protein)
chain: MSCINLPTVLPGSPSKTRGQIQVILGPMFSGKSTELMRRVRRFQIAQYKCLVIKYAKDTRYSSSFCTHDRNTMEALPACLLRDVAQEALGVAVIGIDEGQFFPDIVEFCEAMANAGKTVIVAALDGTFQRKPFGAILNLVPLAESVVKLTAVCMECFREAAYTKRLGTEKEVEVIGGADKYHSVCRLCYFKKASGQPAGPDNKENCPVPGKPGEAVAARKLFAPQQILQCSPAN
Consider B2, for which the Km stood at 18.3 µM in series [3]; 2.2 µM in series [4]; 12.8 µM in [5]; 2 µM in series [6]; 1.5 µM in series [7]; 30 µM in series [8].

B3: Adenosine deaminase (Bos taurus), P56658 (protein)
chain: MAQTPAFNKPKVELHVHLDGAIKPETILYYGRKRGIALPADTPEELQNIIGMDKPLSLPEFLAKFDYYMPAIAGCREAVKRIAYEFVEMKAKDGVVYVEVRYSPHLLANSKVEPIPWNQAEGDLTPDEVVSLVNQGLQEGERDFGVKVRSILCCMRHQPSWSSEVVELCKKYREQTVVAIDLAGDETIEGSSLFPGHVKAYAEAVKSGVHRTVHAGEVGSANVVKEAVDTLKTERLGHGYHTLEDATLYNRLRQENMHFEVCPWSSYLTGAWKPDTEHPVVRFKNDQVNYSLNTDDPLIFKSTLDTDYQMTKNEMGFTEEEFKRLNINAAKSSFLPEDEKKELLDLLYKAYGMPSPASAEQCL
On to B3, for which the Km in series [9] was 160 µM; in series [10], greater than 800 µM; in [11] it was 640 µM; in series [12] it was greater than 800 µM; in series [13] it was 200 µM.
